Results taken from PMC6400523 (The Journal of General Physiology, 2019).

What was measured:
[1] = target: T1, rat ASCT2 (Rattus norvegicus, UniProt D3ZJ25); type: cell-based; settings: for Behaviour in anion current assay (inhibitor / substrate): rASCT2, direction of induced current
T1 sequence (D3ZJ25 1-555): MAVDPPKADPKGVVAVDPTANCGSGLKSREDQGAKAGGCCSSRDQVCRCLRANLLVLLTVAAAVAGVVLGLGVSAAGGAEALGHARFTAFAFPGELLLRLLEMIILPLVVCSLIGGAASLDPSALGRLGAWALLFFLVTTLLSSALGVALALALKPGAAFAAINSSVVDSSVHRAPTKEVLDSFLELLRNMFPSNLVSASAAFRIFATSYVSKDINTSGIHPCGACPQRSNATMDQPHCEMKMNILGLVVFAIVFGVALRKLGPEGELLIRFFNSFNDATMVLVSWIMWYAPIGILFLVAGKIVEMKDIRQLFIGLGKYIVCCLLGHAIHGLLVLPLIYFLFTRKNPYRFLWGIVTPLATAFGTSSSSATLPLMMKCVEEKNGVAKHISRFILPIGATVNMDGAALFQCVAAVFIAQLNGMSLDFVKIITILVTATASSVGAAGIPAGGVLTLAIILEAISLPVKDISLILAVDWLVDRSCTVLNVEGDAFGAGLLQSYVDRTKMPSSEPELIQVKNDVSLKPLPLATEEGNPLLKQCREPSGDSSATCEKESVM
Summary of the method: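 HEK293 cells cotransfected with rASCT2 and YFP cDNA; whole-cell recording 24–30 h later at 0 mV. External 140 mM NaCl, 2 mM MgCl2, 2 mM CaCl2, 10 mM HEPES pH 7.40; NaSCN pipette solution with 10 mM alanine. 1 mM L-alanine control; outward current = leak inhibition. Ki from Michaelis–Menten-like fit, including varied alanine; Imax from 1 mM response and Km. ≥4 repeats.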

[2] = target: T2, hASCT2 (Homo sapiens, UniProt Q15758); assay: Current recording in HEK293 cells expressing human ASCT2; type: cell-based
T2 sequence (Q15758 1-541): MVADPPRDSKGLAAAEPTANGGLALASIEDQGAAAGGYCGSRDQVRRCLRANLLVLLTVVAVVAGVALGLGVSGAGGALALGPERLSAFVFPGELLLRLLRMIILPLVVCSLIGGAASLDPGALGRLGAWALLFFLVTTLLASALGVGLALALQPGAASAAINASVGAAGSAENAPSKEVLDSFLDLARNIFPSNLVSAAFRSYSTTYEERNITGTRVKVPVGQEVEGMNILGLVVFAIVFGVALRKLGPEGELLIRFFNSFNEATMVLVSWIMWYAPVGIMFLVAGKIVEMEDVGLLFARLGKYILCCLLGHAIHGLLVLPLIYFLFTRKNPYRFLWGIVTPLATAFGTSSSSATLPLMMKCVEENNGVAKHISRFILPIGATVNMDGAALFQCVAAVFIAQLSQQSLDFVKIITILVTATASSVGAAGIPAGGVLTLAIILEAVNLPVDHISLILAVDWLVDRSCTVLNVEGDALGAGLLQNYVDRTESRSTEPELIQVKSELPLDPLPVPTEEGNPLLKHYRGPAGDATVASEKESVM

Compound	Behaviour in anion current assay (inhibitor / substrate) [1]	also measured
4-fluorobenzene sulfonamide [Compound 9b]		Imax, maximum current at saturating concentration ([1]; rASCT2, compared with current induced by 1 mM alanine): highest outward current
NC[C@H](N)C(=O)O [Compound 1, L-2,3-diaminopropionic acid]	properties of a transported substrate	
CS(N)(=O)=O [Compound 2b, methanesulfonamide]	borderline substrate-like properties	
C[C@H](N)C(=O)O [alanine, L-alanine]		Current for saturating alanine in hASCT2 [2]: < 20 pA
